STAT1 inh – STAT1 signaling inhibition. NIH 3T3 STAT1-luciferase reporter, IFN-gamma, luminescence. inhibition, % at 5.5 µM. 0.35% of 200,000 active;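 active = inhibition above a set limit, the mean inhibition across all tested compounds plus 3 SD, cut at about 34% in these data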
Cl transport mod – modulates chloride dependent transport by human KCC2 | B-score of Tl+ flux slope (higher = more flux/activation; lower = inhibition) at 10 µM | KCC2 cells, thallium flux FluoZin-2 fluorescence | Q9H2X9 | 2.2% of 190,000 active | AID 1456;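 active = thallium flux slope and its plate-corrected score both differing from the plate sample mean at a set confidence after two filtering rounds, in either direction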;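 also: slope of fluorescence scaled to starting intensity during 10 to 20 s after thallium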
Target sequence (Q9H2X9 whole entry, looked up): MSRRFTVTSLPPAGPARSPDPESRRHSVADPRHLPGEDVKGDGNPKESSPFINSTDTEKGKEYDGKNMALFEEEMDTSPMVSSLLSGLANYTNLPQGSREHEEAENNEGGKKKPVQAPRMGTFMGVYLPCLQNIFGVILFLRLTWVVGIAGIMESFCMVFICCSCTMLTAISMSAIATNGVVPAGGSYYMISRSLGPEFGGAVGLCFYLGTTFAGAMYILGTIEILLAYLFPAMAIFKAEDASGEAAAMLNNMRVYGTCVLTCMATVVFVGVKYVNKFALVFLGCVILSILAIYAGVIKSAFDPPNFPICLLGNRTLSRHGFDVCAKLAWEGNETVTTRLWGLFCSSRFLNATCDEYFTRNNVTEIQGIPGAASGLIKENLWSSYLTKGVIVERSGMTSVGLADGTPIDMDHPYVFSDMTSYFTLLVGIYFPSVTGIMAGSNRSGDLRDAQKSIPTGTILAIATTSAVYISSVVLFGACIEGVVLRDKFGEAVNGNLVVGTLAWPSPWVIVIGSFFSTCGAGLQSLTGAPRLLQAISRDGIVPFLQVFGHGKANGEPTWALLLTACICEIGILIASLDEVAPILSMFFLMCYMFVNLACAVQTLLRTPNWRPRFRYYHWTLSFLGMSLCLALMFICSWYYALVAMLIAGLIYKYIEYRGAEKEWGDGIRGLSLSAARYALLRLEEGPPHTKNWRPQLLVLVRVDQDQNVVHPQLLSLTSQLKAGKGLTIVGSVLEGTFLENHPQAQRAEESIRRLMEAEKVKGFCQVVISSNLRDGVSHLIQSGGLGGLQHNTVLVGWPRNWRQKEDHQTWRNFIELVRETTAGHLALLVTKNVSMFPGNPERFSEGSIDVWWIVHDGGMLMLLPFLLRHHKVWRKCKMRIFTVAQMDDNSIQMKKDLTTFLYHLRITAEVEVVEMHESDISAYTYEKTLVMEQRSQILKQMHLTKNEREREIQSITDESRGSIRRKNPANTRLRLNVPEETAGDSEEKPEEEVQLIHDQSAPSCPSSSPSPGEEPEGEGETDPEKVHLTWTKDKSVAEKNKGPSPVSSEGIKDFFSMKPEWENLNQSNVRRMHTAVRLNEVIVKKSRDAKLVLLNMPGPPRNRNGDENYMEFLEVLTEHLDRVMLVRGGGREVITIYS
STAT3 blocker – reduces IL-6 driven STAT3 reporter signal. inhibition, % at 5.5 µM. U3A cells, IL-6 STAT3-luciferase reporter, luminescence; host cell line lacks STAT1. AID 862. 0.89% of 190,000 active;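 active = inhibition above the mean inhibition across all screened compounds plus 3 SD, cut at about 44% in these data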
STAT3 activator – STAT3 signaling activation; activation (% of control), % at 5.6 µM; U3A cells, IL-6 STAT3-luciferase reporter, luminescence; 100% = signal with IL-6 EC80 alone; 0.91% of 190,000 active;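 active = activation above the screen-wide mean of compound activation plus 3 SD, cut at about 130% in these data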
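Test system: human U3A cells carrying STAT3-luciferase construct; control set: IL-6-only wells as 100% reference; timing: compound pre-incubation 1 h before IL-6, then 6 h stimulation at 37 °C; also added: IL-6 stimulus at 33 ng/mL final; evaluation: % activation versus median of IL-6-stimulated wells; detection: reporter luminescence signal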
HSV replic up – HSV replication enhancement; HSV replication augmentation in cells, fold increase; maximum fold increase; 0.005% of 220,000 active; in the data active = maximum fold increase above about 1.5; inconclusive = no clear call, values can overlap the other calls; tested in PC3 cells
STAT1 act – STAT1 signaling activation | NIH 3T3 STAT1-luciferase reporter, IFN-gamma, luminescence; 100% = IFN-gamma alone, no compound | activation (% of control), % at 5.5 µM | 2.6% of 200,000 active;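 active = activation above the screen-wide mean activation plus 3 SD, cut at about 130% in these data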
KCC2 sec1 – KCC2 (human) modulation, secondary assay; shares compounds with Cl transport mod; HEK293-KCC2, thallium flux, FluoZin2 fluorescence; hits give high values; normalised thallium flux (F/F0 slope) at 10 µM; 15% of 3,700 active;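 active = thallium flux slope above the same plate's solvent-only control mean plus 3 SD; inconclusive = the two replicate wells disagree; inactive = no significant difference from solvent-only control wells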
KCC2 bumet counter – thallium flux persisting under bumetanide in KCC2 cells, counter-screen secondary assay | shares compounds with Cl transport mod | HEK293-KCC2 + bumetanide/ouabain, thallium flux FluoZin2; hits give high values | normalized thallium flux at 10 µM | 49% of 3,700 active;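 active = thallium entry rate above the same plate's blocked-transporter control wells by more than 3 SD; inconclusive = the two repeat wells disagree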;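 also: raw slope of fluorescence over initial fluorescence between 10 and 20 s after thallium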
KCC2 secondary2 – KCC2 (human) modulation, second secondary assay. shares compounds with Cl transport mod. HEK293-KCC2, thallium flux FluoZin2 fluorescence; actives lie on both sides; F/F0 rise rate, 10–20 s post-thallium. normalized thallium flux at 10 µM. 23% of 3,700 active;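 active = thallium flux slope more than 3 SD above or below the plate's solvent-only control mean, mostly below; inconclusive = the two repeat wells disagreed; inactive = no significant shift from solvent-only controls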
HEK293 Tl flux – parental HEK flux effect, counter-screen | shares compounds with Cl transport mod | AID 1716 | thallium flux rate (normalised fluorescence) at 10 µM | HEK293 parental cells, thallium flux FluoZin2, ouabain; baseline-ratio fluorescence slope, 10–20 s after thallium | 46% of 3,700 active;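 active = thallium flux rate significantly above the same plate's solvent-only control wells, beyond their mean plus 3 SD; inconclusive = the two replicate wells gave conflicting results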
KCC2 retest ouab – KCC2 (human) modulation, ouabain retest. shares compounds with Cl transport mod. HEK293-KCC2, thallium flux FluoZin2 fluorescence; bidirectional: low = inhibitor, high = activator. raw Tl+ flux slope (below DMSO = inhibition, above = activation) at 10 µM. 48% of 3,700 active;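 active = thallium flux slope beyond 3 SD from same-plate DMSO control mean in most replicates, usually higher, sometimes lower; inconclusive = repeat tests gave conflicting results; inactive = no significant difference from controls in most replicates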;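 also: slope of initial-normalized fluorescence between seconds 10 and 20 after thallium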
HEK counter2 – counter-screen for KCC2 modulators: effect in parental HEK293 cells; shares compounds with Cl transport mod; thallium flux FluoZin-2 fluorescence slope; thallium flux slope at 10 µM; 33% of 3,700 active; AID 1718;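 active = thallium flux slope above the same plate's solvent-control mean plus 3 SD in both duplicate wells; inconclusive = duplicate wells that disagreed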;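 also: run without ouabain in cells lacking the KCC2 cotransporter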
Each line names hits and unclear results; the compound was inactive in the other large screens (follow-up assays come after a bar, where shown). Shown are actives, neighbours in structure and some others; about 5.5% of the full set was active somewhere.

CN(C)C(=S)NC(=O)c1cccc(Cl)c1	Cl transport mod 21 | KCC2 sec1 inactive | KCC2 bumet counter 0.037 | KCC2 secondary2 inactive | HEK293 Tl flux 0.025 | KCC2 retest ouab 0.036 | HEK counter2 0.022
C/C(=N\NC(=O)c1cccnc1)c1cc2ccccc2o1	Cl transport mod 8.51 | KCC2 sec1 inactive | KCC2 bumet counter 0.027 | KCC2 secondary2 inactive | HEK293 Tl flux 0.0122 | KCC2 retest ouab inconclusive | HEK counter2 inconclusive
O=C(NNC(=S)NC(=O)C12CC3CC(CC(C3)C1)C2)c1ccncc1	none (no result: Cl transport mod) | KCC2 sec1 0.017 | KCC2 bumet counter 0.038 | KCC2 secondary2 inactive | HEK293 Tl flux 0.02 | KCC2 retest ouab inactive | HEK counter2 0.013
CCCN(CC1CC1)C(=O)CSc1nnc(-c2cc(-c3cccs3)nc3ccccc23)o1	none (no result: Cl transport mod)
CCOc1ccc(NS(=O)(=O)c2ccc(NS(=O)(=O)c3ccccc3)cc2)cc1	none (no result: Cl transport mod) | KCC2 sec1 inactive | KCC2 bumet counter inactive | KCC2 secondary2 inactive | HEK293 Tl flux inactive | KCC2 retest ouab inconclusive | HEK counter2 inactive
Cn1c(O)c(N=NC(=S)Nc2ccccc2F)c2cc(S(=O)(=O)N3CCOCC3)ccc21	Cl transport mod 36.7 | KCC2 sec1 0.0158 | KCC2 bumet counter 0.0558 | KCC2 secondary2 inactive | HEK293 Tl flux inconclusive | KCC2 retest ouab 0.0444 | HEK counter2 inconclusive
CCOc1ccc(N(C(C)C(=O)Nc2ccc(OC)cc2)S(C)(=O)=O)cc1 (centres undefined)	Cl transport mod -5.01 | KCC2 sec1 inactive | KCC2 bumet counter inactive | KCC2 secondary2 inactive | HEK293 Tl flux inactive | KCC2 retest ouab inactive | HEK counter2 inactive
Cc1ccc(NC(=O)C(C)Sc2nc(=O)cc(N)n2-c2ccccc2)cc1 (centres undefined)	none (no result: Cl transport mod) | KCC2 sec1 inactive | KCC2 bumet counter inactive | KCC2 secondary2 inactive | HEK293 Tl flux inactive | KCC2 retest ouab inactive | HEK counter2 inactive
CCOc1ccc(C2C(=O)N(C3CCCCC3)CC(=O)N2CC2CCCO2)cc1OC (centres undefined)	none (no result: Cl transport mod, HSV replic up) | KCC2 sec1 inactive | KCC2 bumet counter inactive | KCC2 secondary2 inactive | HEK293 Tl flux inactive | KCC2 retest ouab inactive | HEK counter2 inactive
O=C(CSc1nnnn1-c1ccc(Cl)cc1)N1CCc2ccccc2C1	none (no result: Cl transport mod) | KCC2 sec1 inactive | KCC2 bumet counter inconclusive | KCC2 secondary2 0.0248 | HEK293 Tl flux inactive | KCC2 retest ouab inconclusive | HEK counter2 inactive
CSc1ncc(Cl)c(C(=O)C(C#N)c2nc3c(C)cc(C)cc3c(=O)[nH]2)n1 (centres undefined)	Cl transport mod 5 | KCC2 sec1 inactive | KCC2 bumet counter 0.019 | KCC2 secondary2 inactive | HEK293 Tl flux 0.016 | KCC2 retest ouab inconclusive | HEK counter2 0.015
CN(Cc1nc(-c2cnccn2)no1)Cc1cccc2ccccc12	none
O=c1c2ccccc2ncn1CCCCOc1ccc(Br)cc1	none
O=C(CSc1nnc(-c2ccncc2)n1CC1CCCO1)NCc1ccccc1 (centres undefined)	none
COc1ccccc1NC(=S)NC(=O)c1ccc(Cn2cc(Br)cn2)cc1	none
CCCOc1ccc(N2CC(C(=O)NCCc3ccc(OC)c(OC)c3)CC2=O)cc1 (centres undefined)	none
CCc1nnc(NC(=O)C2CCCN(S(=O)(=O)c3ccccc3)C2)s1 (centres undefined)	none (no result: Cl transport mod) | KCC2 sec1 inconclusive | KCC2 bumet counter inactive | KCC2 secondary2 inactive | HEK293 Tl flux inactive | KCC2 retest ouab inactive | HEK counter2 inactive
Cc1ccc(-c2nn(-c3ccccc3)cc2C(N)=O)o1	none
Cc1cc(C(=O)COC(=O)CCc2nc3ccccc3s2)c(C)n1C	Cl transport mod -3.2 | KCC2 sec1 inactive | KCC2 bumet counter inconclusive | KCC2 secondary2 0.023 | HEK293 Tl flux inactive | KCC2 retest ouab 0.016 | HEK counter2 inactive
CC(C#N)Sc1ncnc2sc3c(c12)CCC3 (centres undefined)	Cl transport mod 4.2 | KCC2 sec1 inconclusive | KCC2 bumet counter 0.032 | KCC2 secondary2 inactive | HEK293 Tl flux 0.017 | KCC2 retest ouab inactive | HEK counter2 0.013
O=C(Oc1ccc(Cl)c2cccnc12)C12CC3CC(CC(C3)C1)C2	none
Cc1ccccc1CSCCNS(C)(=O)=O	none (no result: Cl transport mod) | KCC2 sec1 inactive | KCC2 bumet counter inactive | KCC2 secondary2 inactive | HEK293 Tl flux inactive | KCC2 retest ouab inactive | HEK counter2 inactive
Cc1sc(NC(=O)CSC2=NCCS2)nc1-c1ccccc1	none (no result: Cl transport mod) | KCC2 sec1 inactive | KCC2 bumet counter inactive | KCC2 secondary2 inactive | HEK293 Tl flux inactive | KCC2 retest ouab inactive | HEK counter2 inactive
Cc1cccc(Cl)c1NNC(=O)Nc1c([N+](=O)[O-])c(C)nn1C	none (no result: STAT1 inh, STAT3 blocker, STAT3 activator, STAT1 act)
NS(=O)(=O)c1ccc(NC(=O)COC(=O)CNC(=O)C23CC4CC(CC(C4)C2)C3)cc1	none
CC(C)(C)C(=O)COc1ccccc1[N+](=O)[O-]	none
N#C/C(=N\Nc1ccccc1Cl)C(=O)c1ccccc1	Cl transport mod -4.36 (no result: HSV replic up) | KCC2 sec1 inactive | KCC2 bumet counter inactive | KCC2 secondary2 inactive | HEK293 Tl flux inconclusive | KCC2 retest ouab 0.0155 | HEK counter2 inactive
CN(C)S(=O)(=O)c1cccc(NC(=O)c2cc3c(cc2Cl)N2CCCCCC2=NS3(=O)=O)c1	Cl transport mod -4.5 | KCC2 sec1 inactive | KCC2 bumet counter inactive | KCC2 secondary2 0.023 | HEK293 Tl flux inactive | KCC2 retest ouab 0.014 | HEK counter2 inactive
C=CCc1ccc(OCCCCN2CC(C)OC(C)C2)c(OC)c1 (centres undefined)	none (no result: Cl transport mod)
O=C(NNC(=O)C12CC3CC(CC(C3)C1)C2)c1ccccn1	Cl transport mod 22 (no result: STAT1 inh, STAT3 blocker, STAT3 activator, STAT1 act) | KCC2 sec1 inactive | KCC2 bumet counter 0.041 | KCC2 secondary2 0.044 | HEK293 Tl flux 0.027 | KCC2 retest ouab 0.042 | HEK counter2 0.03
Clc1ccc(C2=NN=C3COc4ccccc4N3C2)cc1	none
COc1ccc(-c2nc(-c3cccs3)no2)cc1	none (no result: STAT1 inh, STAT3 blocker, STAT3 activator, STAT1 act)
COC(=O)c1ccc(C(=O)NC(=S)Nc2ccc3nc(SC)sc3c2)cc1	none
C=CCn1c(O)c(N=NC(=S)Nc2ccc(OC)c(Cl)c2)c2ccccc21	Cl transport mod 20.9 | KCC2 sec1 inactive | KCC2 bumet counter 0.0292 | KCC2 secondary2 inactive | HEK293 Tl flux 0.0238 | KCC2 retest ouab 0.0282 | HEK counter2 0.0158
C=CCNC(=S)Nc1sc2c(c1C(=O)OCC)CCN(C(=O)OCC)C2	none

Screening results as filed in PubChem.
